For data set [1], the target named is Sodium-dependent dopamine transporter (Homo sapiens) (UniProt Q01959). The experiment in a line: Displacement of [3H]BTCP from recombinant human DAT receptor expressed in CHO cells at 10 uM incubated for 120 mins by scintillation counting method. It counts as cell-based. In short, it runs like this:
(§1)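 Radioligand displacement run by a commercial provider, with test compound at 10 μM. Reported as mean ± SD of two independent measurements, each in duplicate.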

The target of data set [2] is Sodium-dependent serotonin transporter (Homo sapiens) (UniProt P31645). The experiment in a line: Displacement of [3H]imipramine from recombinant human SERT receptor expressed in CHO cells at 10 uM incubated for 60 mins by scintillation counting method. It counts as cell-based. In short, it runs like this: as §1
On the technique in general: In a radioligand displacement assay an active substance lowers the binding of a labelled ligand.

Data set [3] addresses Sodium-dependent noradrenaline transporter (Homo sapiens) (UniProt P23975). As to conditions: dose 10-100 nM.
The target of data set [4] is Sodium-dependent dopamine transporter (Homo sapiens) (UniProt Q01959). The data set can be described thus: Inhibition of DAT receptor (unknown origin) at 100 nM.
Data set [5] deals with Sodium-dependent serotonin transporter (Homo sapiens) (UniProt P31645). The data set can be described thus: Inhibition of SERT receptor (unknown origin) at 100 nM.
The nature of data set [6]: Drug accumulation in C57BL/6JRJ mouse adrenal gland at 5 mg/kg, iv followed by 1 week after washout period treated at 5 mg/kg, po followed by 1 week after washout period treated at 5 mg/kg, po measured after 30 mins. As to conditions: in vivo, 168 h, time 1 weeks. It counts as ADME, organism-based. In short, it runs like this: (§2)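 The same four C57BL/6JRJ mice (2 male, 2 female) first had i.v. and then oral PK runs, each followed by 1 week washout. They were then gavaged with 5 mg/kg in saline at 5 mL/kg. At 30 min they were decapitated under isoflurane, and blood and tissues were harvested. Tissue levels were quantified by LC-ESI-MS/MS and given as mean ± SD of four mice.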

A short description of data set [7]: Acute toxicity in C57BL6/J mouse assessed as convulsions at 1.0 to 10 mg/kg, ip. It counts as organism-based. As to conditions: in vivo, dose 1-10 mg/kg. In short, it runs like this:
(§3)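 Male mice, 12 weeks old, were handled for 10 days and rotarod-trained before dosing. Each received 1.0 or 10 mg/kg i.p. (n = 7) or vehicle, 0.5% DMSO (n = 6), at 1% body-weight volume. Animals were held 40 min in a separate cage, then observed during rotarod, light/dark box and rectal temperature tests for signs of toxicity. Sacrifice was 1 h post-dose.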

A short description of data set [8]: Drug accumulation in C57BL/6JRJ mouse brain at 5 mg/kg, iv followed by 1 week after washout period treated at 5 mg/kg, po followed by 1 week after washout period treated at 5 mg/kg, po measured after 30 mins. It counts as ADME, organism-based. As to conditions: in vivo, 168 h, time 1 weeks. In short, it runs like this: as §2
A short description of data set [9]: Acute toxicity in C57BL6/J mouse assessed as hunched posture at 1.0 to 10 mg/kg, ip. The following applies: in vivo, dose 1-10 mg/kg. It is filed as organism-based. In short, it runs like this:
as §3

Data set [10] can be described thus: AUC in C57BL/6JRJ mouse at 5 mg/kg, iv measured up to 24 hrs. It counts as ADME, organism-based. As to conditions: in vivo. In short, it runs like this:
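C57BL/6JRJ mice, 8–9 weeks old (2 male, 2 female), received 5 mg/kg (dose based on free salt MW) in 0.9% saline at 5 mL/kg by tail-vein injection after tail warming. Tail-vein blood microsamples (<20 μL) were taken at 5, 15, 30 min and 1, 1.5, 2, 4, 8 and 24 h, quantified by MRM LC-ESI-MS/MS, and reported as mean ± SD of four mice.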

The nature of data set [11]: Acute toxicity in C57BL6/J mouse assessed as piloerection at 1.0 to 10 mg/kg, ip. It counts as organism-based. The following applies: in vivo, dose 1-10 mg/kg. A digest of the protocol: as §3
Data set [12] in a line: Acute toxicity in C57BL6/J mouse assessed as gastrointestinal distress at 1.0 to 10 mg/kg, ip. It counts as organism-based. As to conditions: in vivo, dose 1-10 mg/kg. A digest of the protocol: as §3

SMILES strings stand for the structures. The source made the active and inactive calls. The calls are words filed in the database; no cut-off is given here.

Sodium-dependent noradrenaline transporter (Homo sapiens), sequence (P23975 whole entry): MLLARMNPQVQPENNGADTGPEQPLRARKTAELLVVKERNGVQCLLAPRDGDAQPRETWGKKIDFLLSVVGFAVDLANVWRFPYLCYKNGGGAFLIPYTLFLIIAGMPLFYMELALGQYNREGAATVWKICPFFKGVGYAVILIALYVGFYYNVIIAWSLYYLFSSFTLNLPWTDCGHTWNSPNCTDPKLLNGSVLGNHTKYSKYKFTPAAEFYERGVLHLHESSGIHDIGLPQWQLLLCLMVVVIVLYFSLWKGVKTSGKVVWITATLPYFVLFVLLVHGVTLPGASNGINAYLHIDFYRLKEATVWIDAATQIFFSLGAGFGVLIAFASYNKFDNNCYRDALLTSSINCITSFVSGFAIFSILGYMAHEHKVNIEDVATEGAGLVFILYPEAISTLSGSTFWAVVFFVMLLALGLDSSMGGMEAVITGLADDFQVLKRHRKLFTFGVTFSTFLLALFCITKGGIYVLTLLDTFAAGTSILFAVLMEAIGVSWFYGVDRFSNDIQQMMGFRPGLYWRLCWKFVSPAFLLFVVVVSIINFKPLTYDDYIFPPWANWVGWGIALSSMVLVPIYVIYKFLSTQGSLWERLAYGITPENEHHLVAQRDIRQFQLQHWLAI
Sodium-dependent serotonin transporter (Homo sapiens), sequence (P31645 whole entry, looked up): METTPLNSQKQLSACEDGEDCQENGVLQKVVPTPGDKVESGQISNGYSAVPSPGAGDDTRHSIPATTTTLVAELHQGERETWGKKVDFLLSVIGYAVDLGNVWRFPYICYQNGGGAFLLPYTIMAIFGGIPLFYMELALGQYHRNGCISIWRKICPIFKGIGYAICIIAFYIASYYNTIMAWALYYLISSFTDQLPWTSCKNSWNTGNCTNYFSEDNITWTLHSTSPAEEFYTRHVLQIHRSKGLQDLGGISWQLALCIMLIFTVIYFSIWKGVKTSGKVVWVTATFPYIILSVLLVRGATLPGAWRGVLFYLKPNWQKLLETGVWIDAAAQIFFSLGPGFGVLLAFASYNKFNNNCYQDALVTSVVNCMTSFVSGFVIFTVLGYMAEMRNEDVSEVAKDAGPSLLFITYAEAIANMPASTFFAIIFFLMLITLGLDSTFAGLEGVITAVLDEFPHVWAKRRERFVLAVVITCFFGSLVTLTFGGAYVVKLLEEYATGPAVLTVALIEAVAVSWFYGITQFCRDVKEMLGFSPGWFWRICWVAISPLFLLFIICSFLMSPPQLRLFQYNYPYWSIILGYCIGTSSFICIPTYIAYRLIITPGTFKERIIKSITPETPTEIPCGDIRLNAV
Sodium-dependent dopamine transporter (Homo sapiens), sequence (Q01959 whole entry): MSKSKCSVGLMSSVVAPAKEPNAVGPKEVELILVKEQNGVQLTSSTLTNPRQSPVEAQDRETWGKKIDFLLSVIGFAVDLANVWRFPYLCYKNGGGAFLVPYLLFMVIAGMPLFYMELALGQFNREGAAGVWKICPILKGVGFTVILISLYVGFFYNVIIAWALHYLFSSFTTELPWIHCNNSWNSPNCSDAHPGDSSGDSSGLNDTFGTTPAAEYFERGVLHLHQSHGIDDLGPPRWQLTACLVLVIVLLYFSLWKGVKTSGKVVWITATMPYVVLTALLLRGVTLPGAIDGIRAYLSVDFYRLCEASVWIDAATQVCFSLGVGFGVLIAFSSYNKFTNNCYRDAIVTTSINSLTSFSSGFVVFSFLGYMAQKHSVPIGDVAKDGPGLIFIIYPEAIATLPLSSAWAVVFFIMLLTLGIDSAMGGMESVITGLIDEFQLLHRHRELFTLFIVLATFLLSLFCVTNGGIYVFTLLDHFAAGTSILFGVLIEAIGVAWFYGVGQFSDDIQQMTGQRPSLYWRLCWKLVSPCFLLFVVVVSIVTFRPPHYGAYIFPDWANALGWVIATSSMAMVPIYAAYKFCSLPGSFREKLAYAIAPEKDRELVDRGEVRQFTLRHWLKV

As to `c1ccc(CN2CCCC[C@@H]3NCCCC[C@H]32)cc1`, the result in [1] and in data set [2] was Active.

As for `Clc1ccc(CN2CCCC[C@H]3NCC[C@H]32)cc1`, the inhibition result in data set [3], in data set [4] and in [5] was “Active” each time.

By AUC is commonly meant concentration integrated over time. Regarding `c1ccc(CN2CCCC[C@H]3NCC[C@H]32)cc1`, the Drug uptake result in data set [6] and in data set [8] was “Active” in each case. Besides, the Activity entry in data set [7], in data set [9], in data set [11] and in data set [12] was “Non-toxic” throughout. The molecule further had an AUC in data set [10] of 47948 ng·min/mL.

For the molecule `Clc1cc(Cl)cc(CN2CCCC[C@H]3NCC[C@H]32)c1`, the inhibition entry in data set [3], in [4] and in data set [5] was “Active” throughout.

Consider `Clc1ccccc1CN1CCCC[C@H]2NCC[C@H]21`, for which the inhibition result in [3], in data set [4] and in [5] was “Active” throughout.

As to `Clc1cccc(CN2CCCC[C@H]3NCC[C@H]32)c1Cl`, the inhibition result in data set [3], in data set [4] and in data set [5] was “Active” each time.

`Fc1cccc(CN2CCCC[C@H]3NCC[C@H]32)c1`: the inhibition entry in data set [3], in data set [4] and in data set [5] was “Active” throughout.

For the molecule `c1ccc(CN2CCCC[C@H]3NCCC[C@H]32)cc1`, the result in data set [1] and in [2] was Active.

`Clc1cccc(CN2CCCC[C@H]3NCC[C@H]32)c1`: the inhibition result in [3], in [4] and in data set [5] was “Active” throughout.

As for `c1ccc(CN2CCCC[C@@H]3NCCC[C@H]32)cc1`, the outcome in data set [1] and in data set [2] was Active.

For the molecule `Brc1cccc(CN2CCCC[C@H]3NCC[C@H]32)c1`, the inhibition entry in data set [3], in data set [4] and in data set [5] was “Active” in each case.

Values taken from ChEMBL document CHEMBL6134899 (J Med Chem, 2025).
